Tests used:
[1] = system: SARS-CoV-2; experiment: Antiviral activity against SARS CoV-2 (01/human/Jan2020/Thailand) infected in human Calu-3 cells for 2 hrs assessed as inhibition of viral replication measured after 48 hrs post infection by IFA assay; assay type: functional, organism-based; details: for IC50: Severe acute respiratory syndrome coronavirus 2, (01/human/Jan2020/Thailand)
[2] = Selectivity index, ratio of CC50 for human HK-2 to IC50 for SARS CoV-2 (01/human/Jan2020/Thailand) infected in African green monkey Vero E6 cells; assay type: toxicity; details: HK-2 cells, read-out: Ratio CC50/IC50
[3] = Selectivity index, ratio of CC50 for human HepG2 to IC50 for SARS CoV-2 (01/human/Jan2020/Thailand) infected in African green monkey Vero E6 cells; assay type: toxicity; details: read-out: Ratio CC50/IC50
[4] = system: HK-2; experiment: Cytotoxicity against human HK-2 cells assessed as reduction in cell viability incubated for 48 hrs by MTT assay; assay type: toxicity, cell-based; details: hk-2, 48 h
Summary of the method: (§1)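 Cells plated at 5×10^4/well and exposed 48 h to 0–100 µM (or extract 0–100 µg/mL). MTT added at 0.5 mg/mL final for 4 h at 37 °C, formazan dissolved in DMSO, absorbance read at 570 nm. Data normalised to solvent control and CC50 fitted.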

[5] = system: Caco-2; experiment: Cytotoxicity against human Caco-2 cells assessed as reduction in cell viability incubated for 48 hrs by MTT assay; assay type: functional; summary of the method: as §1
[6] = system: SARS-CoV-2; experiment: Antiviral activity against SARS CoV-2 (01/human/Jan2020/Thailand) infected in human Calu-3 cells for 2 hrs assessed as inhibition of viral replication measured after 48 hrs post infection by plague assay; assay type: functional, organism-based; details: Severe acute respiratory syndrome coronavirus 2, (01/human/Jan2020/Thailand)
[7] = system: Calu-3; experiment: Cytotoxicity against human Calu-3 cells assessed as reduction in cell viability incubated for 48 hrs by MTT assay; assay type: functional; summary of the method: as §1
[8] = Selectivity index, ratio of CC50 for human imHC to IC50 for SARS CoV-2 (01/human/Jan2020/Thailand) infected in African green monkey Vero E6 cells; assay type: toxicity; details: read-out: Ratio CC50/IC50
[9] = target: Replicase polyprotein 1ab (Severe acute respiratory syndrome coronavirus 2, UniProt P0DTD1); experiment: Inhibition of C-terminal His 6 tagged SARS CoV-2 main protease transfected in Escherichia coli BL21 (DE3); design: species or system Severe acute respiratory syndrome-related coronavirus
[10] = system: SH-SY5Y; experiment: Cytotoxicity against human SH-SY5Y cells assessed as reduction in cell viability incubated for 48 hrs by MTT assay; assay type: functional; summary of the method: as §1
[11] = system: HepG2; experiment: Cytotoxicity against human HepG2 cells assessed as reduction in cell viability incubated for 48 hrs by MTT assay; assay type: functional; summary of the method: as §1
[12] = system: SARS-CoV-2; experiment: Antiviral activity against SARS CoV-2 (01/human/Jan2020/Thailand) infected in African green monkey Vero E6 cells for assessed as inhibition of viral replication preincubated for 1 hr followed by viral adsorption for 2 hrs and measured after 48 hrs by hoechst staining based analysis; assay type: functional, organism-based; details: Severe acute respiratory syndrome coronavirus 2, (01/human/Jan2020/Thailand), Vero C1008
[13] = Selectivity index, ratio of CC50 for human Calu-3 to IC50 for SARS CoV-2 (01/human/Jan2020/Thailand) infected in African green monkey Vero E6 cells; assay type: toxicity; details: Calu-3 cells, read-out: Ratio CC50/IC50
[14] = system: SARS-CoV-2; experiment: Antiviral activity against SARS CoV-2 (01/human/Jan2020/Thailand) infected in human Calu-3 cells for 2 hrs assessed as reduction in extracellular viral RNA measured after 48 hrs post infection by qRT-PCR analysis; assay type: functional, organism-based; details: Severe acute respiratory syndrome coronavirus 2, dose 0.1-100 µg/ml, DDE = dose-dependent effect
[15] = system: SARS-CoV-2; experiment: Antiviral activity against SARS CoV-2 (01/human/Jan2020/Thailand) infected in African green monkey Vero E6 cells assessed as inhibition of viral replication pre-infected with cells for 2 hrs followed by compound addition and measured after 48 hrs post infection by plague assay; assay type: functional, organism-based; details: Severe acute respiratory syndrome coronavirus 2, (01/human/Jan2020/Thailand), Vero C1008
[16] = Selectivity index, ratio of CC50 for human Caco-2 to IC50 for SARS CoV-2 (01/human/Jan2020/Thailand) infected in African green monkey Vero E6 cells; assay type: toxicity; details: Caco-2 cells, read-out: Ratio CC50/IC50
[17] = system: SARS-CoV-2; experiment: Antiviral activity against SARS CoV-2 (01/human/Jan2020/Thailand) infected in African green monkey Vero E6 cells for 2 hrs assessed as inhibition of viral replication measured after 48 hrs post infection by IFA assay; assay type: functional, organism-based; details: Severe acute respiratory syndrome coronavirus 2, (01/human/Jan2020/Thailand), Vero C1008
[18] = Cytotoxicity against human imHC cells assessed as reduction in cell viability incubated for 48 hrs by MTT assay; assay type: toxicity, cell-based; summary of the method: as §1
[19] = Selectivity index, ratio of CC50 for human SH-SY5Y to IC50 for SARS CoV-2 (01/human/Jan2020/Thailand) infected in African green monkey Vero E6 cells; assay type: toxicity; details: read-out: Ratio CC50/IC50

## O=C(Nc1ccc([N+](=O)[O-])cc1Cl)c1cc(Cl)ccc1O [NICLOSAMIDE]
[1]
  IC50: 900 nM

## C=C1CC[C@@H]2[C@](C)(CO)[C@H](O)CC[C@@]2(C)[C@@H]1C/C=C1/C(=O)OC[C@H]1O [ANDROGRAPHOLIDE]
[2]
  selectivity ratio: 1000
[3]
  selectivity ratio: 2400
[1]
  IC50: 1680 nM
[1]; Severe acute respiratory syndrome coronavirus 2, dose 0.1-100 µg/ml, DDE = dose-dependent effect
  Activity: Dde
[4]
  Activity: 34.11 µM
[5]
  Activity: 52.3 µM
[6]
  IC50: 34 nM
[7]
  Activity: 58.03 µM
[8]
  selectivity ratio: 1310
[9]
  IC50: 15 µM
[10]
  Activity: 13.19 µM
[11]
  Activity: 81.52 µM
[12]
  IC50: 19 µM
[13]
  selectivity ratio: 1710
[14]
  Activity: Dde
[15]
  IC50: 280 nM
[16]
  selectivity ratio: 1540
[17]
  IC50: 6.58 µM
[18]
  Activity: 44.55 µM
[19]
  selectivity ratio: 388

## CCC(CC)COC(=O)[C@H](C)N[P@](=O)(OC[C@H]1O[C@@](C#N)(c2ccc3c(N)ncnn23)[C@H](O)[C@@H]1O)Oc1ccccc1 [REMDESIVIR]
[1]
  IC50: 43 nM
[6]
  IC50: 86 nM
[15]
  IC50: 2650 nM
[17]
  IC50: 2.71 µM

## CCN(CCO)CCCC(C)Nc1ccnc2cc(Cl)ccc12 (stereo unspecified) [HYDROXYCHLOROQUINE]
[1]
  IC50: > 50000 nM
